Reference: paper PMC2841013 (Biochemistry, 2010)
Entries after “also recorded” stand apart in the source; their conditions may differ.

Experiments:
[1] = tested on: 33 representative human bZIPs; assay: Coiled-coil array, panel of human bZIPs; assay type: binding
[2] = tested on: JUN; assay: Coiled-coil array vs JUN; assay type: binding, human; conditions: BZLF1 probe 1280 nM
[3] = tested on: FOS; assay: Coiled-coil array vs FOS; assay type: binding, human; conditions: BZLF1 probe 1280 nM
In short: (§1)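 Leucine-zipper regions of human bZIPs and viral proteins were expressed in E. coli RP3098, purified denaturing via Ni-NTA then reverse-phase HPLC, and printed on aldehyde glass slides. The fluorescently labelled BZLF1 zipper was probed at 1280 nM in phosphate buffer with GdnHCl. Each measurement averaged 8 background-corrected spots and was reported as Sarray or arrayscore, −log(F/Fmax), with F as intensity minus the probe's median signal.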

[4] = tested on: CEBPA; assay: Coiled-coil array vs CEBPA; assay type: binding, human; conditions: BZLF1; leucine-zipper regions; probe 1280 nM
In short: as §1

[5] = tested on: BZLF1; assay: Coiled-coil array, BZLF1 self-association; assay type: binding, Epstein-Barr virus; conditions: BZLF1 leucine zipper; probe 1280 nM
[6] = tested on: CEBPA (C/EBPα); conditions: cited from earlier work
[7] = tested on: MAFB on MARE DNA; assay: Gel-shift with MAFB on MARE DNA; assay type: binding, human; conditions: MAFB 4 nM, HBZLZ 4, 40, 400, or 4000 nM
[8] = tested on: MAFG on MARE DNA; assay: Gel-shift with MAFG on MARE DNA; assay type: binding, human; conditions: MAFG 4 nM, HBZLZ 4, 40, 400, or 4000 nM
[9] = target: Q9DGW5; conditions: other: circular dichroism

Molecule: BZLF1: bZIP protein encoded by Epstein-Barr virus (LLQHYREVAAAKSSENDRLRLLLKQM; fluorescently labeled when used as solution probe on the arrays (dye and site not stated); left off: His tag (from the vector pDEST17, modified versions, and the Ni-NTA purification), end not stated,)
- interaction with human bZIPs on array ([1]; BZLF1 leucine zipper, probe concentration 1280 nM, average of 8 spots): not to interact with any human bZIP peptides; also recorded: display almost exclusive homo-association
- interaction on array [2]: not observed to interact on the arrays
- interaction on array [3]: not observed to interact on the arrays
- interaction on array [4]: this pairing was not observed in our array experiments
- self-association on array [5]: observed to self-associate strongly
- interaction with CEBPA [6]: interact with many viral and cellular proteins including the human bZIP CEBPA (C/EBPα)

Molecule: BZLF1CT: BZLF1 construct with the C-terminal extension (LLQHYREVAAAKSSENDRLRLLLKQMCPSLDVDSIIPRTPDVLHEDLLNF; fluorescently labeled when used as solution probe on the arrays (dye and site not stated))
- interaction with human bZIPs on array ([1]; construct with the C-terminal extension): did not interact strongly with any human proteins

Molecule: HBZLZ: leucine-zipper-only version of HBZ (DGYTRQLEGEVESLEAERRKLLQEKEDLMGEVNYWQGRLEAMWLQ; fluorescently labeled when used as solution probe on the arrays (dye and site not stated); left off: His tag (from the vector pDEST17, modified versions, and the Ni-NTA purification), end not stated,)
- amount of MAFB bound to DNA [7]: The amount of MAF protein bound to DNA was decreased, though a higher concentration of HBZLZ was required. No additional complex was detected
- amount of MAFG bound to DNA [8]: The amount of MAF protein bound to DNA was decreased, though a higher concentration of HBZLZ was required. No additional complex was detected

B1: MEQ bZIP domain (protein)
chain: KQKLERRRKRNRDAARRRRRKQTDYVDKLHEACEELQRANEHLRKEIRDLRTECTSLRVQLACH
- Tm (homo-association) [9]: for MEQ was 35.2 °C
